# Compound activity (PubChem BioAssay)
# Sampled rows, rich in hits. Any-hit rate of the full collection: about 2.3%.
# TRPC6 inh: inhibitors of mouse TRPC6 channel | Q61143 | HEK293-TRPC6, membrane potential dye, ACh-evoked depolarization; active compounds read low | B-score at 10 µM | 310,000 tested, 1.1% active | AID 2553;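 active = B-score under library mean minus 3 SD, initial fluorescence not abnormally high, positive integrated signal ratio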;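 note: B-score derived from integrated fluorescence ratio over the kinetic read; more negative B-score means stronger inhibition of depolarization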
# TRPC4 block: TRPC4 (mouse) channel inhibition; Q9QUQ5; HEK293 TRPC4beta/mu-opioid, DAMGO-evoked Fluo4 calcium flux; active compounds read low; B-score at 10 µM; 300,000 tested, 0.39% active; AID 2247;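 active = B-score over 3 SD under the library average, no early fluorescence shift, positive overall ratio signal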
#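 Test system – stable TRPC4beta/mu-opioid receptor HEK293 cells · Probe or stimulus – DAMGO, a submaximal dose followed by a maximal one · Dosing – one concentration per compound · Signal – Fluo4 calcium fluorescence by kinetic imaging, 5 s 1 Hz baseline · Evaluation – per-well B score of integrated baseline-normalized Fluo4 ratio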
# TRPC4 PAM: TRPC4 (mouse) allosteric potentiation; Q9QUQ5; AID 2227; HEK293 TRPC4beta/mu-opioid, DAMGO EC20, Fluo-4 Ca2+ flux; active compounds read high; B-score at 10 µM; 310,000 tested, 0.42% active;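 active = B-score of calcium response area above 5 SD of library B-scores, with initial fluorescence ratio within 5 SD of library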;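 note: B-score of integrated fluorescence ratio over time as area under calcium response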
# CR mimetic SO: caloric restriction mimetics inhibiting age-related superoxide in yeast; S. cerevisiae aged cells, superoxide DHE fluorescence; active compounds read low; superoxide response (% of plate mean), % at 10 µM; 330,000 tested, 0.18% active; AID 2690;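 active = superoxide response under a set limit, about three screen SD below normal, cut at about 65% in these data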;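 note: yeast aged for seven days with compound at 30 °C before DHE staining; 100% = average MFI of all compound-treated wells on the plate with controls excluded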
# TRPC4 agonist: activators of mouse TRPC4 channel; Q9QUQ5; HEK293 TRPC4beta/mu-opioid, Fluo4 calcium fluorescence; active compounds read high; B-score at 10 µM; 310,000 tested, 0.49% active;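 active = B-score above 5 SD of library B-scores, and initial fluorescence ratio not above library mean plus 5 SD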;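 note: positive B-score marks a calcium rise read as TRPC4 activation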
#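 Test system: HEK293 cells stably co-expressing mouse TRPC4beta and mu-opioid receptor | Schedule: Fluo4 dye loading 45 min at room temperature, 110 s recording | Measured by: Kinetic Fluo4 calcium fluorescence, 5 s baseline at 1 Hz | Evaluation: B score of integrated ratio | Controls: Buffer (low) and maximal DAMGO (high)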
# TRPC6 activator: activators of mouse TRPC6 channel; HEK293-TRPC6 membrane potential dye fluorescence; active compounds read high; B-score at 10 µM; 310,000 tested, 0.13% active; AID 2550;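 active = B-score of the integrated fluorescence ratio above library mean plus 3 SD, and starting fluorescence ratio within library mean plus 5 SD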;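 note: higher score means more depolarization so channel activation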
# TRPC4 sel inh 2: second check of whether TRPC6 inhibitors also affect mouse TRPC4; HEK293 TRPC4/MOR, membrane potential dye fluorescence; channel activated by saturating DAMGO dose; inhibition, % at 10 µM; AID 2776; 920 tested, 42% active; shares compounds with TRPC6 inh;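 active = compounds whose fluorescence signal differed from control wells by over 3 SD, either direction, in both duplicate plates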
# TRPC4 spec: selectivity of TRPC6 inhibitors: effect on mouse TRPC4. activity change, negative = inhibition, % at 10 µM. HEK293 TRPC4/mu-opioid, membrane potential fluorescence. 920 tested, 61% active. shares compounds with TRPC6 inh;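 active = rise or fall in signal beyond 3 SD of buffer-only wells in both replicate plates, either sign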;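 note: integrated kinetic ratio of fluorescence range over baseline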
# HEK293 MPD ctr 2-1: parental HEK293 nonspecific activity of TRPC6 inhibitors, second screen; shares compounds with TRPC6 inh; parental HEK293 membrane potential dye fluorescence; maximal acetylcholine challenge after compound addition; signal change vs control, % at 10 µM; 920 tested, 31% active;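 active = membrane potential signal moving either way by over 3 SD of the maximum-effect control, in both duplicate plates, meaning non-specific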
# HEK293 MPD ctr-1: checks TRPC6 inhibitor effects in parental HEK293 cells. shares compounds with TRPC6 inh. parental HEK293 membrane potential dye fluorescence. membrane potential signal change, % at 10 µM. 920 tested, 60% active. AID 2780;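 active = membrane potential signal shifting up or down by more than 3 SD of buffer-only wells, on both duplicate plates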
# HEK293 MPD ctr-2: checks TRPC6 modulator effects in parental HEK293 cells | membrane potential signal change, % at 10 µM | shares compounds with TRPC6 inh | 2,400 tested, 51% active | membrane potential dye fluorescence;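 active = membrane potential signal moves up or down beyond 5 SD from buffer-only wells, on both duplicate plates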
# HEK293 MPD ctr 2-2: second counter-screen for TRPC6 modulators: effect in parental HEK293 cells. shares compounds with TRPC6 inh. membrane potential dye fluorescence; after compound, maximal acetylcholine stimulation. inhibition, % at 10 µM. 2,400 tested, 14% active;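 active = membrane potential signal drops by more than 5 SD from the mean control signal, in both duplicate plates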;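 note: plate controls were acetylcholine ECmax control wells for no effect and buffer only wells for full effect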
# TRPC4/MOR mod: mouse TRPC4 off-target activity of TRPC6 modulators; shares compounds with TRPC6 inh; HEK293 TRPC4/mu-opioid, membrane potential fluorescence; percent change from control (negative = decrease, positive = increase), % at 10 µM; 2,400 tested, 69% active;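 active = membrane potential signal moved up or down beyond 5 SD of buffer control wells, in both duplicate plates, actives on both sides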;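 note: plate controls were assay buffer wells for no effect and DAMGO maximal-effect wells for full effect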
# TRPC4/MOR inh 2: mouse TRPC4 off-target activity of TRPC6 modulators, second screen | shares compounds with TRPC6 inh | HEK293 TRPC4/mu-opioid, membrane potential dye fluorescence; stimulated with maximal-effect DAMGO | inhibition, % at 10 µM | 2,400 tested, 55% active | AID 488928;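 active = drop in membrane potential signal beyond 5 SD of the control wells in both duplicate plates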;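 note: TRPC4 counter screen for TRPC6 hits run under conditions tuned for TRPC6 not TRPC4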
# TRPC6 block conf: mouse TRPC6 inhibitor confirmation | inhibition, % at 10 µM | 3,300 tested, 43% active | shares compounds with TRPC6 inh | AID 488960 | HEK293-TRPC6, membrane potential dye, ACh-evoked depolarization;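 active = fluorescence ratio falls more than 5 SD below the full-stimulation control mean, in both duplicate runs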;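 note: integrated fluorescence ratio of peak minus minimum over baseline after agonist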
# TRPC6 act confirm: mouse TRPC6 activator confirmation | shares compounds with TRPC6 inh | HEK293-TRPC6 membrane potential dye fluorescence, FDSS | activation, % at 10 µM | 2,800 tested, 11% active | AID 488961;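 active = ratio signal rise beyond 5 SD above unstimulated control wells' mean, seen in both duplicate runs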;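 note: plate controls were buffer EC0 wells for no effect and acetylcholine ECmax response for full effect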
# An asterisk follows results filed as active; i = inactive; x = not tested or not shown.
SMILES,TRPC6 inh,TRPC4 block,TRPC4 PAM,CR mimetic SO,TRPC4 agonist,TRPC6 activator,HEK293 MPD ctr-2,HEK293 MPD ctr 2-2,TRPC4/MOR mod,TRPC4/MOR inh 2,TRPC6 block conf,TRPC6 act confirm,others
Cc1cccc(CNC(=O)C2CCC(=O)N(C3CCCC3)C2)c1 (stereo not given),i,i,i,111,i,i,x,x,x,x,x,x,
FC(F)(F)c1cc(CCN2CCNC[C@@H]2Cc2ccccc2)cc(C(F)(F)F)c1,-5.6*,i,i,104,i,i,i,i,i,48%*,i,i,
CCOC(=O)c1c(-c2ccccc2)nnn1-c1nc(OCC)nc(N2CCCCC2)n1,i,i,i,101,i,16*,354%*,i,91%*,i,i,176%*,
CCn1cc(C(=O)O)c(=O)c2cc(F)c(N3CCN(C(=S)NC(=O)c4c(OC)cccc4OC)CC3)cc21,i,i,i,90,i,i,x,x,x,x,x,x,
CCN(Cc1ccncc1)C(=O)C(CO)c1ccccc1 (stereo not given),-5.7*,i,i,112,i,i,i,66%*,i,i,82%*,i,
CCCN(CCC)CC(O)Cn1cc(/C=C/C(=O)c2cccs2)c2ccccc21 (stereo not given),-11*,i,i,102,i,i,x,x,x,x,i,i,TRPC4 sel inh 2=24%*;TRPC4 spec=9.6%*;HEK293 MPD ctr 2-1=i;HEK293 MPD ctr-1=16%*
O=C(CNC(=O)c1ccccc1)OCc1nnc(-c2ccccc2)o1,i,i,i,111,i,i,x,x,x,x,x,x,
Cc1ccc(NC(=O)C(C)OC(=O)CSc2ccccc2)cc1 (stereo not given),x,x,x,150,x,x,x,x,x,x,x,x,
Cc1ccc(-n2nnnc2CNC(=O)c2ccc3c(c2)OCO3)cc1C,-8.1*,i,i,98,i,i,i,95%*,19%*,i,80%*,i,
CCOC(=O)N1CCc2c(sc(NC(=O)CN3CCN(C)CC3)c2C(=O)Nc2ccccc2)C1,-5.3*,i,i,107,i,i,-83%*,i,-24%*,46%*,i,i,
